PAX8 reporter: PAX8 transcriptional activity inhibition; RMG-I TPO-luciferase reporter, SteadyGlo, 24 h; inhibition, % at 12.6 µM; hit rate 1.2% among 360,000;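 active = mean replicate inhibition at least 60% with every replicate also reaching 60%; inconclusive = only one of the two criteria is met; inactive = mean below 60% and not all replicates reaching 60%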;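 also: luciferase light reporting Pax8 driven TPO promoter activity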
INS-1E GSIS act: primary screen for activators of insulin secretion dependent on glucose, INS-1E cells, GLuc reporter luminescence; INS-1E GLuc reporter insulin secretion, 2-3 h; activation, % at 16.6 µM; hit rate 0.61% among 370,000; AID 743287;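 active = lowest replicate activation of at least 40%, so every replicate reaches that level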
HIV Env fusion: inhibitors of HIV Env-mediated cell fusion. inhibition, % at 12.3 µM. HeLa-JRFL Env/CEM21 cell fusion, luciferase. hit rate 1.1% among 360,000. AID 651610;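 active = mean replicate inhibition score of at least 50 and every replicate individually at or above 50; inconclusive = only one of the two criteria met; inactive = mean below 50 and not all replicates reaching 50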
CDK5 inh: CDK5/p35 (human) kinase inhibition. inhibition, % at 10 µM. hit rate 0.01% among 330,000. AID 488839. Recombinant CDK5/p35, ADP-Glo luminescence, 60 min. Q00535+Q15078;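 active = highest replicate inhibition of at least 50% and at least 75% of replicates reaching 50%; inconclusive = only one of the two criteria met; inactive = both criteria failed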
dFosB act: mouse delta FosB homodimer activation; P13346; purified delta FosB, TAMRA-CDK5 oligo fluorescence polarization; percent of positive-control signal above neutral wells; activation, % at 25 µM; hit rate 0.99% among 340,000;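 active = mean activation above about 17%, with every replicate also reaching it, limit read from the data, passing the limit was not always enough; inconclusive = only one of the two conditions met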
Target sequence (P13346 whole entry, looked up): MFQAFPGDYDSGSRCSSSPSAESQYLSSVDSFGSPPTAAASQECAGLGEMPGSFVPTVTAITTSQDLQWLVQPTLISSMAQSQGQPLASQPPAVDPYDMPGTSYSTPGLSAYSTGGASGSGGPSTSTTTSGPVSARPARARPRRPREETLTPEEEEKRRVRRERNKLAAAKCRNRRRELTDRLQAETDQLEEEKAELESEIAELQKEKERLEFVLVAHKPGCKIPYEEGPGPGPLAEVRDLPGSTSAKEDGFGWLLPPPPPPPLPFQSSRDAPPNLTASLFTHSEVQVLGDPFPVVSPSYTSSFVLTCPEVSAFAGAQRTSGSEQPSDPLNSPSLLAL
Cneo AK release: causes C. neoformans cell lysis; lysis activity, % at 15 µM; hit rate 0.2% among 360,000; adenylate kinase release luminescence, 4 h; normalised: neutral wells 0, clomiphene wells 100;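 active = mean lysis activity across replicates of at least 80%, whatever share of replicates individually reach that level; inactive = mean lysis activity below 80%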
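Material: C. neoformans cells | Amount: Yeast cell density of 5 × 10^6 cells/mL | Medium: Fresh YPD growth medium | Dosing: Single dose | Times: Static 4 h at 37 °C with compound, 1 h detection | Detection: AK luminescence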
A number is an active result; . = inactive; ? = inconclusive; / = no result shown; ! = not confirmed by another sample. Compounds with a hit are over-represented: about 2.9% of the library has one in this group of screens.

SMILES | PAX8 reporter | INS-1E GSIS act | HIV Env fusion | CDK5 inh | dFosB act | Cneo AK release
COc1ccc(N/C=C(\[N+](=O)[O-])S(=O)(=O)c2ccccc2)cc1 | . | . | . | . | . | .
NC(=O)c1ncn([C@@H]2O[C@H](C(=O)N[C@H](Cc3c[nH]c4ccccc34)C(=O)O)[C@@H](O)[C@H]2O)n1 | . | / | . | / | / | /
C[C@@H]1CCCCO[C@@H](CN(C)Cc2ccc(C(F)(F)F)cc2)[C@@H](C)CN([C@H](C)CO)C(=O)c2cc(NC(=O)Nc3ccc(C(F)(F)F)cc3)ccc2O1 | . | . | . | / | / | .
C[C@H]1CN(C)C(=O)Cc2cc(NS(C)(=O)=O)ccc2O[C@H]1CN(C)S(C)(=O)=O | / | . | / | / | / | /
COc1ccccc1C(=O)NNC(=S)NC(=O)c1cc(OC)c(OC)c(OC)c1 | 63 | . | . | . | . | /
O=[N+]([O-])c1c(NCCCO)cc(Sc2nc3ccccc3s2)c2nonc12 | / | 133.8 | / | . | . | .
C[C@H](CO)N1C[C@H](C)[C@@H](CN(C)C(=O)Nc2cccc3ccccc23)Oc2c(cccc2N(C)C)C1=O | . | . | . | / | / | 83
Cc1cc(C(=O)Nc2ccc3c(c2)C(=O)N(C)[C@H]2CC[C@@H](CC(=O)N[C@@H](C)c4ccccc4)O[C@@H]2CO3)no1 | . | . | . | / | / | .
CCCC(=O)Nc1ccc2c(c1)C(=O)N(C)C[C@@H](OC)[C@H](C)CN(C(=O)c1ccncc1)[C@@H](C)CO2 | . | . | . | / | / | .
O=C(O)CSc1nnc(NC(=O)CN2CCOCC2)s1 | . | 95.9 | . | . | . | .
N#Cc1cccc(-c2ccc(C3[C@@H]4CN(C(=O)C5CCOCC5)C[C@H]3N4)cc2)c1 (stereo not given in full) | . | . | / | / | / | /
COc1ccc(Nc2nc(N)nc(CN3CCOCC3)n2)cc1 | / | / | / | . | . | .
CCCNC(=O)[C@@]1(c2ccc([N+](=O)[O-])cc2)CC(=O)N(CC23CC4CC(CC(C4)C2)C3)[C@@H]1c1ccc(CO)cc1I | 105 | / | . | / | / | .
C[C@@H]1CN([C@@H](C)CO)C(=O)c2cc(NC(=O)CCCN(C)C)ccc2O[C@@H](C)CCCCO[C@@H]1CN(C)CC1CCCCC1 | . | . | . | / | / | .
O=C(CN1CCN(c2ncc(C(F)(F)F)cc2Cl)CC1)N1CCN(c2ncc(C(F)(F)F)cc2Cl)CC1 | / | . | 94.7 | . | . | .
C[C@H]1CCCCO[C@H](CN(C)S(=O)(=O)c2ccccc2)[C@@H](C)CN([C@@H](C)CO)C(=O)c2cc(NS(=O)(=O)c3ccc(Cl)cc3)ccc2O1 | 100 | . | . | / | / | .
N#Cc1cccc(-c2ccc(C3[C@H]4CNC[C@@H]3N4Cc3cc(-c4ccccc4)on3)cc2)c1 (stereo not given in full) | . | 72! | / | / | / | /
C#CC(=O)CC1(CN(Cc2ccccc2)C(=O)OC(C)(C)C)CCCCC1 | 76 | 54 | . | . | . | .
Cc1ccc(S(=O)(=O)N2CCC(=O)N(CCOCc3ccc(Cl)cc3)CC2)cc1 | . | . | 56 | . | . | .
COc1ccc(N=Nc2ccc(N)nc2N)cc1 | . | . | . | . | . | .
CCSc1nnc(NC(=O)c2csc3c2CCC(C)C3)s1 (stereo not given) | / | / | . | . | . | .
Cc1noc(C)c1S(=O)(=O)N(C)C[C@@H]1OCCCC[C@H](C)Oc2ccc(NC(=O)Nc3ccc(F)cc3)cc2C(=O)N([C@H](C)CO)C[C@@H]1C | 61 | . | . | / | / | .
COCC(=O)N1CC2(C1)[C@H](c1ccc(-c3cccc(F)c3)cc1)[C@H](CO)N2C(=O)COC | / | . | / | / | / | /
O=S(=O)(c1cccc2cccnc12)N1CCc2ccccc21 | / | / | / | . | . | /
COCCNC(=O)C[C@@H]1CC[C@@H]2[C@H](COC[C@@H](O)CN2S(=O)(=O)c2ccccc2C)O1 | . | . | / | / | / | 91

Compound activity as filed in PubChem.
